Screening results as filed in PubChem.
Fibroblast inh: blocks proliferation of human lung fibroblasts; 1.1% of 85,000 active; AID 719; viability, % at 10 µM; LL 47 human lung fibroblast viability, ATP luminescence; hits give low values;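 active = viability at or below 50% in the single dose screen; inactive = viability above 50%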;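 also: compound exposure lasted 72 h before the ATP readout; 100% = median luminescence of untreated cell-only wells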
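Material: human lung fibroblast line LL 47, low passage; Evaluation: viability percentage against median untreated-cell control; Buffer or medium: 15% FBS in IMEM; Incubation: 72 h compound exposure at 37 °C after overnight plating; Dosing: 0.1% DMSO in all compound wells; Measured by: CellTiter-Glo luminescence.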
Ecoli WT expand: E. coli BW25113 growth inhibition, expanded screen. OD600 absorbance. growth inhibition, % at 100 µM. 0.15% of 98,000 active. AID 710;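 active = growth inhibition above about 50% at one test dose, limit read from the data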;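 also: growth measured after 20 h incubation at 37 °C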
HUVEC inhibit: blocks proliferation of human endothelial cells; HUVEC proliferation, CellTiter-Glo luminescence, 72 h; hits give low values; 1.1% of 86,000 active; viability, % at 10 µM (by protocol);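 active = viability at or below 30%; inactive = viability above 30%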;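 also: 100% = median luminescence of DMSO-only cell control wells on each plate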
H69AR inhibit: growth inhibitors of human H69AR lung tumor cells | H69AR lung tumor viability, ATP luminescence, 72 h; hits give low values | viability, % at 10 µM | 6% of 85,000 active;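 active = viability at or below 40%; inactive = viability above 40%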;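 also: multidrug resistant small cell line overexpressing MRP-1 efflux transporter; 100% = mean luminescence of untreated control wells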
Ecoli tolC: E. coli tolC mutant growth inhibition. E. coli BW25113 tolC mutant growth, OD615. 2.2% of 65,000 active. growth inhibition, % at 10 µM (by protocol);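 active = growth inhibition at or above a cutoff equal to the mean over every tested compound plus 3 SD, cut at about 60% in these data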;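 also: growth measured after 20 h incubation at 37 °C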
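Test system: E. coli BW25113 ΔtolC::kan bacteria; incubation: 37 °C, 20 h exposure; medium: LB broth supplemented with 50 µg/mL kanamycin; read-out basis: percent growth inhibition; signal: A615 absorbance measurement; compound: 10 µM final, single dose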
Jurkat viability: cytotoxic compounds reducing Jurkat cell viability; Jurkat E6.1 viability, ATP luminescence, 48 h; inhibition, % at 4 µM; 1.2% of 56,000 active; AID 463;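 active = inhibition above the mean inhibition of all tested compounds plus 3 SD, cut at about 28% in these data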
* hit, by the source's call; nt = no result shown. Compounds with a hit are over-represented: about 6.4% of the library has one in this group of screens.

SMILES	Fibroblast inh	Ecoli WT expand	HUVEC inhibit	H69AR inhibit	Ecoli tolC	Jurkat viability
O=C(Cc1ccccc1)Nc1ccc2oc(-c3cccnc3)nc2c1	106	8	93	85	11	4
CC(=O)NC1=NN(C(C)=O)C(C)(c2cccs2)S1 (centres undefined)	57	nt	76	28*	nt	nt
CCOC(=O)c1ccc(-n2c(C)nc3c(cnn3-c3ccc(Cl)cc3)c2=O)cc1	96	-11	100	74	nt	nt
CCOC(=O)N1CCN(Cc2ccccn2)CC1	106	0	110	98	-15	nt
N/C(=N\c1nc2c(c(=O)[nH]1)CCCC2)Nc1ccc(Oc2ccccc2)cc1	89	nt	83	86	nt	nt
C=CCOc1ccc(C2c3c(oc4ccccc4c3=O)C(=O)N2CCCN2CCOCC2)cc1 (centres undefined)	102	-2	91	92	-1	-6
CCOC(=O)c1ccc(N=CC2=C(O)CC(c3ccco3)CC2=O)cc1 (centres undefined)	nt	nt	92	93	3	nt
CCOC(=O)N1CCC(N2CCN(S(=O)(=O)c3ccc(Cl)cc3)CC2)CC1	98	6	100	27*	nt	nt
O=C(NC1CCCC1)C(c1ccncc1)N(Cc1cccs1)C(=O)c1csnn1 (centres undefined)	84	0	98	81	-8	-1
COc1ccc(C2CC(c3ccccc3)n3nnnc3N2)cc1 (centres undefined)	102	2	97	92	nt	nt
CCCn1nnnc1NC(=O)CSc1ccc(Cl)cc1	98	17	86	65	75*	0
Cc1cccc(OCCn2c(S(=O)(=O)O)nc3ccccc32)c1	108	3	97	93	nt	nt
COc1ccc2[nH]c(C)c(CN3CCCC(C)C3)c(=O)c2c1 (centres undefined)	104	nt	103	86	-15	5
Cn1c(=O)c2c(nc(NCc3ccc4c(c3)OCO4)n2Cc2ccccc2F)n(C)c1=O	104	-9	91	43	19	nt
Cc1ccc(S(=O)(=O)N2CCCC2C(=O)Nc2nc3ccccc3s2)cc1 (centres undefined)	88	4	102	68	21	10
CS(=O)(=O)Nc1cccc2cccnc12	90	21	90	65	-6	-3
Cc1ccc(NC(=O)/C(=C/c2cccc([N+](=O)[O-])c2)NC(=O)C2CCCCC2)c(C)c1	9.6*	-1	33	27*	nt	nt
CCN(CC)S(=O)(=O)c1ccc(-c2nnc(SCc3nnc(-c4ccccc4)o3)o2)cc1	69	1	53	20*	8	1
COc1ccc(C2CC(c3ccc(Cl)cc3)Nc3nc(NC(=O)c4ccco4)nn32)cc1 (centres undefined)	89	nt	106	91	48	-11
CCOC(=O)c1c(NC(=O)CSc2nnc(-c3ccc(C)cc3)o2)sc(C(C)=O)c1C	nt	-2	nt	nt	nt	nt
COc1ccccc1C1CC(=O)NC(C)=C1C(=O)OCC1CCCO1 (centres undefined)	100	0	112	91	8	8
C=CCNC(=O)CSc1nnc(-c2cccs2)o1	86	10	98	38*	nt	nt
COc1ccccc1CC(=O)NC1CC(C)(C)NC(C)(C)C1	100	1	94	92	-10	1
CCOc1ccc2nc(SCC(=O)c3ccccc3)sc2c1	108	-16	114	63	nt	nt
O=C(O)c1cn(C2CC2)c2cc(N3CCOCC3)c(F)cc2c1=O	86	nt	94	73	nt	nt
SMILES	Fibroblast inh	Ecoli WT expand	HUVEC inhibit	H69AR inhibit	Ecoli tolC	Jurkat viability
O=C(c1ccc(Cl)cc1)c1ccc(CN2C(=O)c3ccccc3C2=O)o1	103	-17	96	92	nt	nt
Cc1ccc2c(c1)[nH]c1c(N3CCN(Cc4ccccc4)CC3)ncnc12	92	-7	15*	56	100*	34*
Cc1ccc(CSc2nnc(-c3ccccn3)n2C)cc1	109	2	107	92	4	6
Cc1cc(NC(=O)c2cc(CC(C)C)on2)n(-c2ccccc2)n1	nt	-4	nt	nt	-3	-3
CCCc1ccc(-c2ccc(F)c(N)c2)nc1	97	20	82	78	4	60*
O=C1OCc2cc(NS(=O)(=O)c3cccs3)ccc21	97	8	104	91	-1	4
CCc1c(O)nc(SC2CC(=O)N(c3ccccc3)C2=O)[nH]c1=O (centres undefined)	104	2	100	107	nt	nt
O=C(Nc1ccc(Cl)cc1)NC1CCCC1Cc1ccco1 (centres undefined)	101	23	64	85	100*	3
Cc1ccc(C)c(SCc2noc(C(=O)NC(C)C)c2C(=O)O)c1	nt	-6	nt	nt	nt	nt
Cc1[nH]n(-c2ccccc2)c(=O)c1/C=N/Nc1nncc(-c2ccccc2)n1	nt	93*	nt	nt	nt	nt
Cc1ccc(C2CC2C(=O)NNC(=S)Nc2cccc(Cl)c2)cc1 (centres undefined)	91	nt	69	17*	nt	nt
C(=C\c1ccccc1)/CN1CCN(C(c2ccccc2)c2ccccc2)CC1	96	nt	89	23*	6	nt
CCCSc1nsc(NC(=O)C(c2ccccc2)c2ccccc2)n1	87	-5	68	18*	nt	nt
COC(=O)C1CCN(C(=O)COc2cc3sc(C)nc3c3sccc23)CC1	99	0	89	35*	14	6
CCCCn1c(NC(=O)c2ccccc2)c(C#N)c2nc3ccccc3nc21	nt	2	nt	nt	67*	-1
Cc1cccc(NC(=O)CSc2nnc(-c3ccc(S(=O)(=O)N4CCCC4)cc3)o2)c1	96	3	85	93	-6	0
Cc1cc(C)c(C(=O)CSC2=NC(N)=C(C#N)C3(CCCCC3)C2C(N)=O)cc1C (centres undefined)	101	-3	90	12*	nt	nt
CCCCCn1c(=O)[nH]c2cc(C(=O)NCc3ccc4c(c3)OCO4)ccc2c1=O	89	0	59	32*	2	nt
CCOc1ccc(C2C(C#N)=C(N)SC(N)=C2C#N)cc1OCC	99	26	97	65	20	nt
COC(=O)C1=C(C)N(c2ccc(Cl)c(Cl)c2)C(=O)C1	66	1	75	43	9	64*
O=C(Nc1nccs1)C1CCCN1S(=O)(=O)c1ccc(F)cc1 (centres undefined)	97	-2	100	87	-5	5
Cc1cccc(N=c2oc3cc(O)ccc3cc2C(N)=O)c1	93	8	65	95	98*	7
COc1cccc(C(=O)Oc2c(CN3CCOCC3)cc(Cl)c3cccnc23)c1	6.5*	40	72	1.5*	nt	nt
O=C1NC2(CCCC2)N=C1c1ccc(Cl)cc1	110	0	87	99	-4	7
CCOC(=O)c1c(C)oc2c1c(C=NCc1ccccn1)c(O)c1ccccc12	92	-10	48	27*	15	3
O=C1NCCCC2c3cc(O)c4ccccc4c3OC12N1CCCCC1 (centres undefined)	106	3	3.4*	20*	-6	20
COc1cc(/C=C/C(=O)c2c(O)cc(C)oc2=O)cc(OC)c1O	70	0	79	25*	nt	nt
O=C(Nc1ccccc1)Nc1cc(Cl)cc(Cl)c1	54	14	28*	1.8*	nt	nt
